IC50 data for six compounds are collected here from ChEMBL document CHEMBL1138405, “Limonoid orthoacetates and antiprotozoal compounds from the roots of Pseudocedrela kotschyi” (J Nat Prod, 2007).

SMILES strings stand for the structures. Converted amounts (≈) assume the structure as drawn.

One assay has as its system Trypanosoma cruzi. The experiment in a line: Antiprotozoal activity against Trypanosoma cruzi Tulahuen C2C4 trypomastigotes in L6 cells. The class given is functional, organism-based.
For the next assay, the system named is Plasmodium falciparum. The experiment in a line: Antiplasmodial activity against Plasmodium falciparum K1. The assay is classed as functional, organism-based. Summed up: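 P. falciparum K1 is a strain resistant to chloroquine and pyrimethamine.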
Assay [1] concerns Trypanosoma brucei rhodesiense. The experiment in a line: Antiprotozoal activity against Trypanosoma brucei rhodesiense STIB900. The class given is functional, organism-based.
In the next assay the test system is Leishmania donovani. The experiment in a line: Antiprotozoal activity against Leishmania donovani MHOM/ET/67/L82 amastigotes. The assay is classed as functional, organism-based. Summed up:
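L. donovani tested as axenic amastigotes.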

A further assay concerns L6. Briefly: Cytotoxicity against rat L6 cells. The class given is cell-based.

The term IC50 denotes the concentration that inhibits the measured activity by half.

On to `O=C(Cn1ccnc1[N+](=O)[O-])NCc1ccccc1` [BENZNIDAZOLE], for which the IC50 in the assay on Trypanosoma cruzi worked out at 0.74 µg/mL (≈ 2.84 µM).

Take `CC1(C)C(=O)C=C[C@]2(C)[C@H]3CC[C@@]4(C)[C@H](c5ccoc5)OC(=O)[C@H]5O[C@]54[C@]3(C)C(=O)C[C@@H]12` [DEACETOXY-7-OXOGEDUNIN]: the IC50 was greater than 30 µg/mL with Trypanosoma cruzi; 1.77 µg/mL (≈ 4.05 µM) with Plasmodium falciparum; 3.4 µg/mL (≈ 7.75 µM) in assay [1]; 0.994 µg/mL (≈ 2.27 µM) in the assay with Leishmania donovani; greater than 90 µg/mL in the assay with L6.

`COc1cc([C@@H]2c3cc4c(cc3[C@H](O)[C@H]3COC(=O)[C@H]23)OCO4)cc(OC)c1OC` [PODOFILOX] showed an IC50 with L6 of 0.005 µg/mL (≈ 0.0121 µM).

With `CC1(C)C(=O)C=C[C@]2(C)[C@H]3CC[C@@]4(C)[C@H](c5ccoc5)OC(=O)[C@H]5O[C@]54[C@]3(C)[C@H](O)C[C@@H]12` [DEACETYLGEDUNIN], the IC50 with Trypanosoma cruzi came to 5.2 µg/mL (≈ 11.8 µM); with Plasmodium falciparum, 1.36 µg/mL (≈ 3.09 µM); in assay [1], 3.45 µg/mL (≈ 7.83 µM); in the assay on Leishmania donovani, 1.4 µg/mL (≈ 3.18 µM); with L6, 13.3 µg/mL (≈ 30.2 µM).

In the case of `CCCCCCCCCCCCCCCCOP(=O)([O-])OCC[N+](C)(C)C` [MILTEFOSINE], the midpoint of inhibition in the assay with Leishmania donovani, the IC50, lay at 0.12 µg/mL (≈ 0.294 µM).

In the case of `COC(=O)C[C@@H]1[C@](C)([C@@H](OC(C)=O)c2ccoc2)CC[C@@]23OC4(C)O[C@@]12[C@H](OC(=O)C(C)C)[C@@]1(OC(C)=O)[C@@H](OC(C)=O)[C@@]2(C)C[C@@]1(O4)[C@]31COC(=O)C[C@@H]21` [KOTSCHYIN A], the IC50 is greater than 30 µg/mL in the assay on Trypanosoma cruzi; greater than 5 µg/mL with Plasmodium falciparum; 11.6 µg/mL (≈ 15 µM) in assay [1]; greater than 30 µg/mL with Leishmania donovani; greater than 90 µg/mL in the assay with L6.
